SENP8 block-1 = human SENP8 protease inhibitors, primary screen, biochemical, fluorescence, Nedd8 protein substrate, uHTS. Sentrin-specific protease 8 (Homo sapiens), Q96LD8. recombinant SENP8. inhibition, % at 20 µM. 360,000 tested, 0.64% active. AID 602440, 2012; in the data active = inhibition mostly above about 40%, no sharp cut-off; inactive = mostly below about 27%
SENP8 block-2 = SENP8 protease inhibitors, primary screen, biochemical, luminescence; inhibition, % at 10 µM; 330,000 tested, 1.2% active; purified SENP8, Z-RLRGG-aminoluciferin cleavage; Sentrin-specific protease 8 (Homo sapiens), Q96LD8; in the data active = inhibition above about 50%
SENP7 block = SENP7 protease inhibitors, primary screen, biochemical, luminescence, uHTS; AID 434973, 2010; recombinant SENP7, Z-RLRGG-aminoluciferin luminescence, 40 min; 330,000 tested, 1.5% active; Sentrin-specific protease 7 (Homo sapiens), Q9BQF6; inhibition, % at 5 µM;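 active = inhibition above about 50% at the single test dose, limit read from the data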
Target sequence (Q9BQF6 706-1050 limits assumed): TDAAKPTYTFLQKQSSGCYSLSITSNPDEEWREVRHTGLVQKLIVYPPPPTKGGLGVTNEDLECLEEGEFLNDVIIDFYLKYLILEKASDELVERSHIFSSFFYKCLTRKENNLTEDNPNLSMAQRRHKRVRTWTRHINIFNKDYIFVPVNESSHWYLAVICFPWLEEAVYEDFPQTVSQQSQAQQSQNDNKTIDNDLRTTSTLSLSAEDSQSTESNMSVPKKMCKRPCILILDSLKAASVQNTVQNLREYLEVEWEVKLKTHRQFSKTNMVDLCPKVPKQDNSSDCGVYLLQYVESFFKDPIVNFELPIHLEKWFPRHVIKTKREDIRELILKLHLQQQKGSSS
SENP1 inh = human SENP1 catalytic domain inhibitors, primary screen, biochemical, FRET, uHTS; Sentrin-specific protease 1 (Homo sapiens), Q9P0U3; recombinant SENP1 catalytic domain, CyPet-SUMO1-YPet FRET cleavage; inhibition, % at 10 µM; 360,000 tested, 0.21% active;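 active = inhibition at least 30% at 10 µM, raw YFP signal under a set limit, fluorescence ratio 0.5 to 1.5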
Target sequence (Q9P0U3 419-644 limits assumed): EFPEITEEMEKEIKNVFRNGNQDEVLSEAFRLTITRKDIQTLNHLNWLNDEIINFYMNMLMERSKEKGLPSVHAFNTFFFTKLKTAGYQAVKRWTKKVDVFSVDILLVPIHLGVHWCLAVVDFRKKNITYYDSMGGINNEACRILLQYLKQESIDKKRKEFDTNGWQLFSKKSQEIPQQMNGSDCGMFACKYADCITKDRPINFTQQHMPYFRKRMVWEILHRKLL
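System: Recombinant human SENP1 catalytic domain, His6-tagged | Incubation: Enzyme reaction for 50 min at room temperature, dark | Medium: Tris pH 8 with BME, BSA, NP40 and catalase | Also added: 25 nM SUMO1 FRET substrate | Compound: 10 µM single point, 0.5% DMSO | Measured by: FRET fluorescence in CFP and YFP emission channels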
SENP6 block = SENP6 protease inhibitors, primary screen, biochemical, luminescence, uHTS. inhibition, % at 10 µM. AID 2599, 2010. 330,000 tested, 1.8% active. Recombinant SENP6 catalytic domain, aminoluciferin luminescence;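 active = inhibition above about 50% at the single tested dose, limit read from the data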
SENP8 conf = human SENP8 protease inhibitors, confirmation, biochemical, Nedd8 protein substrate, single concentration; shares compounds with SENP8 block-1; purified SENP8, Nedd8-AMC/pro-Nedd8 cleavage fluorescence, 30 min; inhibition, % at 25 µM; 1,400 tested, 15% active; in the data active = inhibition mostly above about 39%, no sharp cut-off; inactive = mostly below about 34%
Of the large screens only hits and unclear results are named; the others gave an inactive call (follow-up assays come after a bar, where shown). Rows were chosen to be rich in hits. Some 2.5% of all compounds tested hit in one or more screens of this group.

COc1ccc(CCN2C(=S)N(C)C(=O)C2CC(=O)Nc2ccc(F)cc2)cc1 (stereo not given)	none
O=C(Nc1c(-c2ccccc2)[nH][nH]c1=O)c1ccco1	SENP8 block-1 64 (no result: SENP8 block-2, SENP7 block, SENP6 block) | SENP8 conf inactive
Cc1ccc(C(=O)Nc2c(-c3ccc(Cl)cc3)[nH][nH]c2=O)cc1	SENP8 block-1 47 (no result: SENP8 block-2, SENP7 block, SENP6 block) | SENP8 conf inactive
Cc1cc(=O)n(-c2ccc3ccccc3n2)[nH]1	SENP8 block-1 46.9 | SENP8 conf inactive
COc1ccc(CNC(=O)Cn2ccc(N)nc2=O)cc1	SENP8 block-1 45.3 | SENP8 conf inactive
C[C@@H]1CN([C@@H](C)CO)C(=O)c2cc(Br)cnc2O[C@H]1CN(C)C(=O)CN1CCOCC1	none (no result: SENP8 block-2, SENP7 block, SENP6 block)
COc1ccc(/C=N/Nc2nnc(C)n2N)cc1OC	SENP8 block-1 41 | SENP8 conf inactive
OC[C@H]1O[C@H](OCc2ccccc2)[C@H](O[C@@H]2OC[C@@H](O)[C@H](O)[C@H]2O)[C@@H](O)[C@@H]1O	SENP8 block-1 41.9 | SENP8 conf inactive
O=C(NCc1ccccc1)c1ccccc1	SENP8 block-1 62.2 (no result: SENP8 block-2, SENP7 block, SENP6 block) | SENP8 conf inactive
Cc1ccc2nc3sc(C(=O)N4CCOCC4)c(N)c3cc2c1	none
COc1ccccc1NC(=O)c1cn(C)c(=O)c2cc(OC)c(OC)cc12	SENP8 block-1 41.5 | SENP8 conf 63.3
COCCC(=O)NC1CCCc2c1cnn2-c1cccc(C)c1C (stereo not given)	none
COc1ccc(-c2[nH][nH]c(=O)c2NC(=O)c2ccccn2)cc1	SENP8 block-1 42 (no result: SENP8 block-2, SENP7 block, SENP6 block) | SENP8 conf inactive
O=C(O/N=C\c1ccc(N2CCCCC2)c([N+](=O)[O-])c1)c1cccc(Cl)c1	SENP8 block-1 59.4 | SENP8 conf inactive
Cc1ccc(NC(=O)Nc2ccc(F)c(Cl)c2)cc1	none
CCOC(=O)C1CCN(C(=O)Nc2ccc3oc(C)nc3c2)CC1	SENP8 block-1 46.4 | SENP8 conf inactive
Cc1ccc(C(=O)O/N=C\c2ccc(N3CCCCC3)c([N+](=O)[O-])c2)cc1	SENP8 block-1 47.6 | SENP8 conf inactive
O=C(Nc1cccnc1)c1cc(-c2cccc(Cl)c2)on1	none
CCc1ccccc1N1C(=O)C2CC(C)=C(C)CC2C1=O (stereo not given)	SENP8 block-1 40.8 | SENP8 conf inactive
O=S(=O)(c1ccc(NC(=S)Nc2ccc3c(c2)OCO3)cc1)N1CCOCC1	SENP8 block-1 44.5 | SENP8 conf inactive
CCCCCCNC(=O)CCCCCNS(=O)(=O)c1ccc(OC)cc1	none
COC(=O)c1ccccc1NC(=O)Nc1cccs1	none
COc1ccc(C2CC3(CC(C)(C)NC(SC)=N3)Oc3cc(O)cc(C)c32)cc1 (stereo not given)	SENP8 block-1 44.2 | SENP8 conf inactive
COc1nc(/C=C/N(C)C)c([N+](=O)[O-])c(OC)n1	SENP8 block-1 43.1 | SENP8 conf inactive
CC(C)CCNC(=O)C1(c2cccs2)CCOCC1	SENP8 block-1 41.4 | SENP8 conf inactive
Nc1nnc(-c2ccc([N+](=O)[O-])o2)s1	SENP8 block-1 36.9 (no result: SENP8 block-2, SENP7 block, SENP6 block) | SENP8 conf inactive
CCNC(=S)NNc1ccccc1	SENP8 block-1 42.6 | SENP8 conf inactive
COc1ccccc1CNC(=O)[C@H](C)N1C(=O)N2CCc3c([nH]c4ccccc34)[C@@]2(C)C1=O	SENP8 block-1 43 | SENP8 conf inactive
Cc1ccc(C2=N/C(=C\c3cccs3)C(=O)N2Nc2ccccc2)cc1	SENP8 block-1 41.5 | SENP8 conf inactive
COc1cccc(-c2cnc(C(O)c3cccc(F)c3)[nH]2)c1 (stereo not given)	none (no result: SENP8 block-2, SENP7 block, SENP6 block)
CCOC(=O)Nc1ccc2c(c1)nc(CN1CCCCC1)n2C	none
O=C(CC1C(=O)NCCN1CC1CCCCC1)NCCc1ccc(F)cc1 (stereo not given)	none
Cc1ccc(NC(=O)C2(C)CCN2C(=O)Cc2ccccc2Cl)cc1C (stereo not given)	none (no result: SENP8 block-2, SENP7 block, SENP6 block)
Cc1ccc(NC(=S)NNC(=O)c2cn(C)nc2C)cc1	SENP8 block-1 42.6 | SENP8 conf inactive
CNc1ncnc(Sc2ccc(Cl)cc2)c1[N+](=O)[O-]	SENP8 block-1 41.6 | SENP8 conf inactive
COc1ccc2c(Cl)c(-c3nnc4n3CCCCC4)sc2c1	SENP8 block-1 48.1 | SENP8 conf inactive
Cc1cc([N+](=O)[O-])nn1CCCC(=O)N1CCN(c2ccccc2)CC1	SENP8 block-1 41.3 | SENP8 conf inactive
Cc1cn([C@H]2C[C@H](O)[C@@H](CNC=O)O2)c(=O)[nH]c1=O	none (no result: SENP8 block-2, SENP7 block, SENP6 block)
CC1=CC2(O)OCCN(CCO)C2=CC1=O (stereo not given)	SENP8 block-1 44.2 | SENP8 conf inactive
CC1=C(C(=O)N2CCOCC2)CC(CC(=O)NCCN2CCOCC2)C(=O)N1Cc1ccccc1 (stereo not given)	none (no result: SENP8 block-2, SENP7 block, SENP6 block)
O=C1Cc2ccccc2C(=O)N1Cc1cccc(Cl)c1	SENP8 block-1 102.6 (no result: SENP8 block-2, SENP7 block, SENP6 block) | SENP8 conf 45.8
CCN(C(=O)c1cn(C)c(=O)c2cc(OC)c(OC)cc12)c1cc(OC)ccc1OC	SENP8 block-1 42.6 | SENP8 conf inactive
COCc1c(C)cc(C)c(/C=N/O)c1C	SENP8 block-1 46.8 | SENP8 conf inactive
COc1cc(OC)c([N+](=O)[O-])cc1/C=N/NC(=O)c1ccncc1	SENP8 block-1 43.4 | SENP8 conf 97.0
Cc1cccc(N2C(=O)/C(=C\c3ccc(C(=O)O)cc3)c3ccccc3C2=O)c1	SENP8 block-1 43.1 | SENP8 conf inactive
O=C(CN1C(=O)CSC1=O)N1CCc2ccccc2C1	SENP8 block-1 41.8 | SENP8 conf 62.9
NC(CCC(=O)NC(CS)C(=O)NCC(=O)O)C(=O)O (stereo not given)	none (no result: SENP8 block-2, SENP7 block, SENP6 block)
Cc1nn(-c2ccccc2)c(C)c1NC(=O)COC(=O)c1cccc(OC(F)F)c1	none
O=c1oc2ccccc2nc1/C=C(O)/C=C/c1ccc(F)cc1	SENP8 block-1 47.2 | SENP8 conf inactive
Cc1ccc(C(C#N)c2ccc3c(C(F)(F)F)cc(C(F)(F)F)nc3n2)cc1 (stereo not given)	SENP8 block-1 43.0 | SENP8 conf inactive
O=C(O)c1cccc(N2C(=O)c3ccc4c5c(ccc(c35)C2=O)C(=O)N(c2cccc(C(=O)O)c2)C4=O)c1	SENP8 block-1 50.3 | SENP8 conf 50.3
COc1ccc(C(=O)/C=C/Nc2ccc(NC(C)=O)cc2)cc1OC	none
CS(=O)(=O)c1ccc(NC(=O)CCCc2nc3ccccc3c(=O)[nH]2)cc1	SENP8 block-1 53.9 | SENP8 conf inactive
CCC(=O)c1cn([C@@H](CCC(OC)OC)CC(=O)OC(C)(C)C)cc1CC	none
O=[N+]([O-])c1cccc(N=Nc2ccc(O)cc2O)c1	none (no result: SENP8 block-2, SENP7 block, SENP6 block)
